These results are taken from ChEMBL document CHEMBL6092210, “Synthesis, in vitro and in vivo biological evaluation of novel dual compounds targeting both acetylcholinesterase and serotonergic 5-HT4 receptors with potential interest in the treatment of Alzheimer's disease” (Eur J Med Chem, 2024).

The structures appear in SMILES notation.

Usually clearance stands for the volume of plasma or blood freed of the substance per unit of time. The IC50 is the concentration that inhibits the measured activity by half.

A short description of series [1]: Drug metabolism in dog liver microsome measured at 10 mins by UPLC/QE-orbitrap-MS method. The series is classed as ADME, Canis lupus familiaris. The conditions noted are these: microsomes. A digest of the protocol: (§1)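 Test compound as fumarate salt incubated with human, dog, mouse or rat liver microsomes over 0–60 min. Parent remaining measured by UPLC/QE-orbitrap-MS as relative LC/MS peak area (% of 0 min), n = 1.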
(Liver microsomes are a subcellular fraction often used to study metabolism.)

A short description of series [2]: Clearance in C57BL6 mouse at 3 mg/kg, iv. The series is classed as ADME, organism-based. The conditions noted are these: in vivo. The gist of the method: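 Single iv dose of 0.3, 1 or 3 mg/kg in 0.9 % saline, three animals per dose (C57Bl6 mice, Wistar rats). Terminal cardiac-puncture blood under isoflurane at six time points. Plasma protein-precipitated and assayed by UHPLC–MS/MS (LLOQ 1 ng/mL). Parameters from non-compartmental analysis.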

Series [3] is described as follows: Drug metabolism in dog liver microsome measured at 20 mins by UPLC/QE-orbitrap-MS method. The format is ADME, Canis lupus familiaris. The conditions noted are these: microsomes. A digest of the protocol: as §1
A short description of series [4]: Drug metabolism in rat liver microsome measured at 10 mins by UPLC/QE-orbitrap-MS method. The format is ADME. The note with it: microsomes. The gist of the method:
as §1

The next series deals with T1, Cytochrome P450 2A6 (Homo sapiens, UniProt P11509).
T1 sequence (P11509 whole entry): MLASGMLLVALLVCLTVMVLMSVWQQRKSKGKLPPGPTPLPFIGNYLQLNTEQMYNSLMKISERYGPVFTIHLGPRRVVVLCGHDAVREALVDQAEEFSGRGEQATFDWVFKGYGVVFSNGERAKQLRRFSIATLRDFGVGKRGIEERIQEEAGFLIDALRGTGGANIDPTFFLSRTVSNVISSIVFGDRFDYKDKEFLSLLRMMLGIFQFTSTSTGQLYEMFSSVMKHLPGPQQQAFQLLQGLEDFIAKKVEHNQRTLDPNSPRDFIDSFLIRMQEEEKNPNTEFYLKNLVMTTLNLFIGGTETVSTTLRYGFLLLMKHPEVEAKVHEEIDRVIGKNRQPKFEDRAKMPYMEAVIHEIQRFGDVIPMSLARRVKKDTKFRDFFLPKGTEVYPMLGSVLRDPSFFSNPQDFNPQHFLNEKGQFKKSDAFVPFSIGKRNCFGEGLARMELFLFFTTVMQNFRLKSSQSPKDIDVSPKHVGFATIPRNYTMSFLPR
Briefly: Inhibition of CYP2A6 in human liver microsomes using coumarin as substrate. The format is ADME, Microsome. The gist of the method: (§2)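 Human liver microsomes with a cocktail of CYP-specific probe substrates; metabolite formation monitored for each probe reaction. Test compound (fumarate) at 0.01, 0.1, 1, 10 and 100 μM. Control inhibitors run at a single concentration for each probe reaction. IC50 estimated.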

Series [5] can be described thus: Drug metabolism in mouse liver microsome measured at 10 mins by UPLC/QE-orbitrap-MS method. The format is ADME. The conditions noted are these: microsomes. A digest of the protocol:
as §1

In a further series the target is Cytochrome P450 2C9 (Homo sapiens, UniProt P11712). Briefly: Inhibition of CYP2C9 in human liver microsomes using diclofenac as substrate. The format is ADME, Microsome. A digest of the protocol: as §2
The next series deals with T2, Cytochrome P450 1A2 (Homo sapiens, UniProt P05177).
T2 sequence (P05177 whole entry): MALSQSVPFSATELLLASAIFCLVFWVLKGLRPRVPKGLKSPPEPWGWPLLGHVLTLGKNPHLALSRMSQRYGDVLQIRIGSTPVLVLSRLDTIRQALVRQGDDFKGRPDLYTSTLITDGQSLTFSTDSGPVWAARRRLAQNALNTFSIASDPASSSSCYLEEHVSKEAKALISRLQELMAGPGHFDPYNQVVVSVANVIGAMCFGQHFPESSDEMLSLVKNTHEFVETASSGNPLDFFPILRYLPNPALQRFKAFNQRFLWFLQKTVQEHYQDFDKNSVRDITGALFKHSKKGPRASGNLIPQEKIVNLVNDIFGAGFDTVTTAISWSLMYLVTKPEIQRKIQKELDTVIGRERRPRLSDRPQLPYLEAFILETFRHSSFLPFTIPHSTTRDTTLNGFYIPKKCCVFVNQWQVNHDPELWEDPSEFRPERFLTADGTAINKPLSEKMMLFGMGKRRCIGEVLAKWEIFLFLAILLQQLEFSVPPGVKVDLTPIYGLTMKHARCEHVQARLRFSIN
Put plainly: Inhibition of CYP1A2 in human liver microsomes using phenacetin as substrate. The format is ADME, Microsome. The gist of the method: as §2

Series [6] is described as follows: Drug metabolism in human liver microsome measured at 10 mins by UPLC/QE-orbitrap-MS method. The conditions noted are these: microsomes. The format is ADME. The gist of the method:
as §1

Cytochrome P450 2C9, sequence (P11712 whole entry): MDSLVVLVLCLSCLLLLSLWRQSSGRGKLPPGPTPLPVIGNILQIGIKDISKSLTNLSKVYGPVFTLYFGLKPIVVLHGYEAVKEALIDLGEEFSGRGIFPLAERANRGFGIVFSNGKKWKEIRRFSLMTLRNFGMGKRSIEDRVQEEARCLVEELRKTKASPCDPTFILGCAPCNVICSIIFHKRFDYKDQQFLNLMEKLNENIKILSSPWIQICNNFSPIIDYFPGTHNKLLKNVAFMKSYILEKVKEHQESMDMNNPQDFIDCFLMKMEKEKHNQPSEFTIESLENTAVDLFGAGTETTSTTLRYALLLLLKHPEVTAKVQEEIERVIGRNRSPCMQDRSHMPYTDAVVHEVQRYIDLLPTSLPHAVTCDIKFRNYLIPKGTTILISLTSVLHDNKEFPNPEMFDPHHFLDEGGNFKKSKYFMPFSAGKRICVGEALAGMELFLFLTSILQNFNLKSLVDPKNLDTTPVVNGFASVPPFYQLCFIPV

`COc1cc(N)c(F)cc1C(=O)CCC1CCN(CC2CCCCC2)CC1.O=C(O)/C=C/C(=O)O`: the Drug metabolism in series [1] was 77%; in series [3] it was 60%; in series [4] it was 26%; in series [5] it was 63%; in [6], 89%. In addition, the clearance in series [2] was 191 mL/min/kg. Besides, the IC50 at Cytochrome P450 2A6 is over 100 µM; on Cytochrome P450 2C9 it was over 100 µM; against Cytochrome P450 1A2, 83.1 µM.
